Compounds with a hit are over-represented: about 4.3% of the library has one in this group of screens.
STAT3 act: IL-6 driven STAT3 reporter potentiators, primary screen, U3A cells, luciferase, luminescence, MLSCN library. IL-6 STAT3-luciferase reporter; 100% = signal with IL-6 EC80 alone. activation (% of control), % at 5.6 µM. 0.91% of 190,000 active. AID 871, 2007;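 active = activation above the screen-wide mean of compound activation plus 3 SD, cut at about 130% in these data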;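 note: 0% = background luminescence of wells with medium and substrate only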
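Material: human U3A cells carrying STAT3-luciferase construct. Measured by: reporter luminescence signal. Timing: compound 1 h, then IL-6 6 h at 37 °C.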
STAT3 inh-1: IL-6 driven STAT3 reporter inhibitors, primary screen, U3A cells, luciferase, luminescence, MLSCN library | inhibition, % at 5.5 µM | IL-6 STAT3-luciferase reporter; host cell line lacks STAT1 | 0.89% of 190,000 active | AID 862, 2007;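 active = inhibition above the mean inhibition across all screened compounds plus 3 SD, cut at about 44% in these data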;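 note: 0% = DMSO only wells and 100% = 100 µM nifuroxazide control wells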
STAT1 inh: STAT1 signaling inhibitors, primary screen, cell-based, HTS, luciferase reporter | NIH 3T3 STAT1-luciferase reporter, IFN-gamma, luminescence | 0.35% of 200,000 active | inhibition, % at 5.5 µM;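 active = inhibition above a set limit, the mean inhibition across all tested compounds plus 3 SD, cut at about 34% in these data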;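 note: 0% = IFN-gamma with DMSO and 100% = IFN-gamma with 300 µM nifuroxazide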
STAT1 activator: STAT1 signaling activators, primary screen, cell-based, HTS, luciferase reporter | NIH 3T3 STAT1-luciferase reporter, IFN-gamma, luminescence; 100% = IFN-gamma alone, no compound | activation (% of control), % at 5.5 µM | 2.6% of 200,000 active | AID 932, 2007;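 active = activation above the screen-wide mean activation plus 3 SD, cut at about 130% in these data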;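 note: raw ratio to IFN-gamma control signal so 100% means no change and 0% no light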
STAT3 inh-2: STAT3 reporter inhibitors, retest of hits, confirmation, U3A cells, luciferase, luminescence. shares compounds with STAT3 inh-1. IL-6 STAT3 luciferase reporter; cell line lacks STAT1. inhibition, % at 5.7 µM. 45% of 1,200 active. AID 1265, 2008;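 active = inhibition above the hit cutoff computed for the primary STAT3 screen, cut at about 44% in these data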;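 note: 0% = IL-6 plus DMSO and 100% = IL-6 plus nifuroxazide control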
NFkB inh STAT3ct: NF-kB reporter inhibitors in human cells, confirmation, counter-screen for STAT3 inhibitor project, cell-based, HEK293T, luciferase, TNF-alpha stimulus; shares compounds with STAT3 inh-1; TNF-alpha induced; AID 1308, 2008; inhibition, % at 5.7 µM; 36% of 1,200 active;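 active = inhibition above the mean of solvent-only control wells plus 3 SD, cutoff set per campaign, cut at about 13% in these data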;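 note: 0% = TNF-alpha with DMSO and 100% = TNF-alpha with MG high control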
STAT1 inh 2: STAT1 reporter inhibitors, IFN-gamma induced, confirmation, counter-screen for STAT3 inhibitor project, cell-based, NIH 3T3, luciferase luminescence. 27% of 1,200 active. NIH 3T3 STAT1-luciferase reporter. shares compounds with STAT3 inh-1. inhibition, % at 5.7 µM. AID 1317, 2008;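 active = inhibition above the mean plus 3 SD of solvent-only control wells, limit set per screening run, cut at about 16% in these data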;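 note: 0% = DMSO with IFN-gamma and 100% = nifuroxazide control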
* = called active by the depositor.

For O=C(Nc1cccc(O)c1)c1noc2c1CCc1ccccc1-2 the results were STAT3 act 31.1, STAT3 inh-1 83.4*, STAT1 inh 17.9, STAT1 activator 83.6, STAT3 inh-2 59.9*, NFkB inh STAT3ct -6.3 and STAT1 inh 2 15.5.
For N#Cc1c(-c2ccc(Cl)cc2)ccn2nc(C3CCCCC3)nc12 the results were STAT3 act 120.5, STAT3 inh-1 -19.2, STAT1 inh -14.0 and STAT1 activator 113.0.
Cc1ccc(NC(=O)c2ccccc2F)cc1S(=O)(=O)N1CCCCCC1 was read as STAT3 act 106.8, STAT3 inh-1 0.0, STAT1 inh -0.3 and STAT1 activator 100.0.
N/C(=N\OC(=O)COc1ccc(Br)cc1Cl)c1ccccn1 was read as STAT3 act 51.4, STAT3 inh-1 57.1*, STAT1 inh -27.7, STAT1 activator 124.6, STAT3 inh-2 -16.2, NFkB inh STAT3ct -45.8 and STAT1 inh 2 -144.8.
NNC(=O)c1cccc(COc2ccccc2Br)c1 was read as STAT3 act 38.7, STAT3 inh-1 71.4*, STAT1 inh 21.6, STAT1 activator 80.2, STAT3 inh-2 60.6*, NFkB inh STAT3ct -9.6 and STAT1 inh 2 10.0.
`CN(C)S(=O)(=O)c1ccc2nc(NC(=O)c3cccnc3)sc2c1` gave STAT3 act 105.9, STAT3 inh-1 -4.9, STAT1 inh -26.5 and STAT1 activator 121.0.
Screening O=C(Nc1ccc(-c2nc3ccccc3s2)cc1)C1=COCCO1 returned STAT3 act 54.7, STAT3 inh-1 53.7*, STAT1 inh -29.6, STAT1 activator 126.3, STAT3 inh-2 77.2*, NFkB inh STAT3ct 59.8* and STAT1 inh 2 31.4*.
For Cc1ccc(-n2c(-c3ccccc3)c[n+]3c2CCC3)cc1 the results were STAT3 act 51.4, STAT3 inh-1 61.8*, STAT1 inh 26.2, STAT1 activator 75.6, STAT3 inh-2 50.3*, NFkB inh STAT3ct 2.3 and STAT1 inh 2 23.2*.
CC(C)Sc1nc2ccccc2n1CC(=O)O was read as STAT3 act 104.8, STAT3 inh-1 -1.0, STAT1 inh -13.6 and STAT1 activator 110.9.
For O=C1c2cccnc2C(Nc2ccc(F)c(Cl)c2)N1Cc1cccs1 (stereo unspecified) the results were STAT3 act 108.6, STAT3 inh-1 -8.8, STAT1 inh 14.1 and STAT1 activator 85.9.
Screening CC(=O)Nc1ccc(Nc2cc(C)nc3c(-c4ccccc4)cnn23)cc1 returned STAT3 act 55.5, STAT3 inh-1 55.2*, STAT1 inh -56.1, STAT1 activator 150.2*, STAT3 inh-2 -1.9, NFkB inh STAT3ct -57.1 and STAT1 inh 2 -150.5.
`CCOC(=O)N1CCN(c2nc3ccccc3nc2C(C#N)S(=O)(=O)c2ccc(C)cc2)CC1` (stereo unspecified) gave STAT3 act 98.4, STAT3 inh-1 2.7, STAT1 inh 0.9 and STAT1 activator 99.2.
For CN(c1ccc(C(=O)Nc2ccc(S(=O)(=O)N3CCCC3)cc2)cc1)S(C)(=O)=O the results were STAT3 act 54.2, STAT3 inh-1 58.0*, STAT1 inh -3.0, STAT1 activator 100.9, STAT3 inh-2 43.3, NFkB inh STAT3ct 6.0 and STAT1 inh 2 -0.6.
Screening COc1ccc(/C=N\n2nnc3ccccc32)cc1 returned STAT3 act 25.0, STAT3 inh-1 92.7*, STAT1 inh 31.4, STAT1 activator 69.7, STAT3 inh-2 62.3*, NFkB inh STAT3ct 32.4* and STAT1 inh 2 -13.9.
For COc1ccc(CC(=O)Nc2cccc(SC)c2)cc1OC the results were STAT3 act 63.0, STAT3 inh-1 47.2*, STAT1 inh 17.8, STAT1 activator 82.5, STAT3 inh-2 44.0*, NFkB inh STAT3ct 8.6 and STAT1 inh 2 13.9.

Compound activity (PubChem)
